Measured values from ChEMBL document CHEMBL3856275, “Discovery of Second Generation Reversible Covalent DPP1 Inhibitors Leading to an Oxazepane Amidoacetonitrile Based Clinical Candidate (AZD7986)” (J Med Chem, 2016).

How the values were obtained:
[1] = Apparent permeability across basolateral to apical side in human Caco2 cells at 10 uM after 1 hr by LC-MS method; conditions: Caco-2
[2] = Intrinsic clearance in dog hepatocytes at 1 uM after 5 to 120 mins by LC-MS/MS method; format: ADME, cell-based, Canis lupus familiaris, Hepatocyte
Summary of the method: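 Hepatocyte intrinsic clearance for rat and dog, given in µL/min/10^6 cells.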

[3] = Apparent permeability across apical to basolateral side in human Caco2 cells at 10 uM after 2 hrs by LC-MS/MS method; format: ADME, cell-based; conditions: Caco-2
Summary of the method: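 Caco-2 bidirectional permeability run as P_app, given in cm/s x 10^-6.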

[4] = Volume of distribution at steady state in Han Wistar rat at 1 mg/kg, iv and 3 mg/kg, po; format: ADME, organism-based; conditions: in vivo, read-out: Vdss
Summary of the method: (§1)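 Han Wistar rat PK with 1 mg/kg iv and 3 mg/kg po doses, both in pH3 buffer. Clearance is given in ml/min/kg, Vss in L/kg and t1/2 in h.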

[5] = Protein binding in human plasma at 10 uM after 6 hrs by LC-MS/MS method; format: ADME, cell-free; conditions: read-out: PPB (converted)
Dipeptidyl peptidase 1 [6] = target: T1, Dipeptidyl peptidase 1 (Rattus norvegicus, UniProt P80067); test: Inhibition of rat DPP1 using Gly-Arg-AMC as substrate preincubated for 30 mins followed by substrate addition by fluorometric assay
T1 sequence (P80067 whole entry): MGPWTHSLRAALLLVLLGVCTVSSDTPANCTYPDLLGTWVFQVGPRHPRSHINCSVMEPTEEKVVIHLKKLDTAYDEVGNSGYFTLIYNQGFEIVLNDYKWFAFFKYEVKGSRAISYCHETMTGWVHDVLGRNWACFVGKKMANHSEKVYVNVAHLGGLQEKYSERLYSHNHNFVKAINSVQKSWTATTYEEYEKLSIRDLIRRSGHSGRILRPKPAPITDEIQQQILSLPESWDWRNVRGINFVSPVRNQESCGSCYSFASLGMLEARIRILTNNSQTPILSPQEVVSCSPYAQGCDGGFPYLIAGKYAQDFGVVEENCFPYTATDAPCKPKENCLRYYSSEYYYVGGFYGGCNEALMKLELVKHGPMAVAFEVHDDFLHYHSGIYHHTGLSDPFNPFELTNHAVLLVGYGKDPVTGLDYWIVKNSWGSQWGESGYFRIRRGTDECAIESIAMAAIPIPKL

[7] = Half life in Han Wistar rat at 1 mg/kg, iv and 3 mg/kg, po; format: ADME, organism-based; conditions: in vivo; summary of the method: as §1
Pro-cathepsin H = target: T2, Pro-cathepsin H (Homo sapiens, UniProt P09668); test: Inhibition of human recombinant cathepsin H
T2 sequence (P09668 whole entry): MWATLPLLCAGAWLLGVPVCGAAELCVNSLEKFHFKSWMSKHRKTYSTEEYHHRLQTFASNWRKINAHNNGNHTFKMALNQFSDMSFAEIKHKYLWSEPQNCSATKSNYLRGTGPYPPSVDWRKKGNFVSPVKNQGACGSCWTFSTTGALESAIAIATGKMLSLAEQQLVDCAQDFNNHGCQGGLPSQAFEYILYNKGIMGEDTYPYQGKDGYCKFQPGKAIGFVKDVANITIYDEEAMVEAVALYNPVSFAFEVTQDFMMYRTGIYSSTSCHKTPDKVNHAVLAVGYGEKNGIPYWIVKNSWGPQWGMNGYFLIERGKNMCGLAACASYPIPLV

[8] = Intrinsic clearance in human hepatocytes at 1 uM after 5 to 120 mins by LC-MS/MS method; format: ADME, cell-based, Hepatocyte
Summary of the method: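 Intrinsic clearance in human hepatocytes, given in µL/min/10^6 cells.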

Rattus norvegicus [9] = test: In vivo inhibition of DPP1 in po dosed naive rat assessed as inactivation of proteinase 3 in bone marrow cell lysates administered as bid for 8 days; format: functional, organism-based
[10] = Apparent permeability across apical to basolateral side in human Caco2 cells at 10 uM after 1 hr by LC-MS method; conditions: Caco-2
[11] = Protein binding in dog plasma at 10 uM after 6 hrs by LC-MS/MS method; format: ADME, cell-free, Canis lupus familiaris; conditions: read-out: PPB (converted)
[12] = Intrinsic clearance in human liver microsomes at 1 uM after 5 to 30 mins by LC-MS/MS method; format: ADME; conditions: read-out: CLH
Summary of the method: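 Human liver microsome stability, with intrinsic clearance given in µL/min/mg.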

[13] = Clearance in Han Wistar rat at 1 mg/kg, iv and 3 mg/kg, po; format: ADME, organism-based; conditions: in vivo; summary of the method: as §1
physchem = conditions: octanol/water, pH 7.4
[14] = Clearance in Sprague-Dawley rat at 1 mg/kg, iv or 3 mg/kg, po; format: ADME, organism-based; conditions: in vivo
Rattus norvegicus [15] = test: In vivo inhibition of DPP1 in po dosed naive rat assessed as inactivation of neutrophil elastase in bone marrow cell lysates administered as bid for 8 days; format: functional, organism-based
Cathepsin D = Cathepsin D (Homo sapiens, UniProt P07339); test: Inhibition of human recombinant cathepsin D
[16] = Volume of distribution at steady state in Sprague-Dawley rat at 1 mg/kg, iv or 3 mg/kg, po; format: ADME, organism-based; conditions: in vivo, read-out: Vdss
[17] = Oral bioavailability in Han Wistar rat at 3 mg/kg; format: ADME, organism-based; conditions: in vivo; summary of the method: as §1
[18] = Half life in Sprague-Dawley rat at 1 mg/kg, iv or 3 mg/kg, po; format: ADME, organism-based; conditions: in vivo
Dipeptidyl peptidase 1 [19] = target: Dipeptidyl peptidase 1 (Canis lupus familiaris, UniProt O97578); test: Inhibition of dog DPP1 using Gly-Arg-AMC as substrate preincubated for 30 mins followed by substrate addition by fluorometric assay
Summary of the method: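 Recombinant dog DPP1 enzyme, run under the same conditions as the human isolated-enzyme assay in a piperazine-based buffer. Compound and enzyme pre-incubated 30 min at rt. Fluorescent dipeptide substrate Gly-Arg-AMC then added and fluorescence read. pIC50 obtained by curve fitting.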

Cathepsin E = target: T3, Cathepsin E (Homo sapiens, UniProt P14091); test: Inhibition of human recombinant cathepsin E
T3 sequence (P14091 whole entry): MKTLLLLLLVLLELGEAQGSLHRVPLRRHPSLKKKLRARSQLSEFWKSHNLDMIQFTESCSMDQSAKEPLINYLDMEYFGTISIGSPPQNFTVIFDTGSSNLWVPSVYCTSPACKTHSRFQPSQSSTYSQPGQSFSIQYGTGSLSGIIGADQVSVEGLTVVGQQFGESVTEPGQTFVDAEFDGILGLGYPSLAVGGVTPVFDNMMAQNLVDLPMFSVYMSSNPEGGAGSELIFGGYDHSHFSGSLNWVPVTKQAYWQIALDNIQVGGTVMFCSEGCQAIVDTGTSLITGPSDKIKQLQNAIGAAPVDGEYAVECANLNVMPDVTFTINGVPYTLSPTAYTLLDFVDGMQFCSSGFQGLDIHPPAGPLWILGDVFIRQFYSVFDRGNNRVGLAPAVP

[20] = Inhibition of rabbit DPP1 expressed in CHO cells using Gly-Arg-AMC as substrate preincubated for 30 mins followed by substrate addition by fluorometric assay; format: cell-based, Oryctolagus cuniculus
[21] = Oral bioavailability in Beagle dog at 2 mg/kg; format: ADME, organism-based, Canis lupus familiaris; conditions: in vivo
[22] = Intrinsic clearance in human liver microsomes at 1 uM after 5 to 40 mins by LC-MS/MS method; format: ADME; conditions: read-out: CLH
[23] = Propionaldehyde reactivity assessed as half life of the compound at pH 7.4 by LC-UV method; format: physicochemical
Cathepsin S = Cathepsin S (Homo sapiens, UniProt P25774); test: Inhibition of human recombinant cathepsin S
Cathepsin S, sequence (P25774 whole entry): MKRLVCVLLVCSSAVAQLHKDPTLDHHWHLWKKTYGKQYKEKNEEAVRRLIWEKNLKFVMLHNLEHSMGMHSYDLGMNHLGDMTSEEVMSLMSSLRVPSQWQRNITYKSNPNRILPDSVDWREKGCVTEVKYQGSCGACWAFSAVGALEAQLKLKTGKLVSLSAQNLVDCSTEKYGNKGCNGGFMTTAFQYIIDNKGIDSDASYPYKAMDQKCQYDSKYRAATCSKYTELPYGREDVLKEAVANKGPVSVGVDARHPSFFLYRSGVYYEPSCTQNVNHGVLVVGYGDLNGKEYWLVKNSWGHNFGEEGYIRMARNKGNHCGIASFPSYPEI

Dipeptidyl peptidase 1 (Canis lupus familiaris, UniProt O97578), sequence (O97578 1-109 limits assumed): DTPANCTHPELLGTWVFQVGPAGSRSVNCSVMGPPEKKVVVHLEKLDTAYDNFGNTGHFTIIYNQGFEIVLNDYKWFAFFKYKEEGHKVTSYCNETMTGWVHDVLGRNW
Dipeptidyl peptidase 1 (Canis lupus familiaris, UniProt O97578), sequence (O97578 200-366 limits assumed): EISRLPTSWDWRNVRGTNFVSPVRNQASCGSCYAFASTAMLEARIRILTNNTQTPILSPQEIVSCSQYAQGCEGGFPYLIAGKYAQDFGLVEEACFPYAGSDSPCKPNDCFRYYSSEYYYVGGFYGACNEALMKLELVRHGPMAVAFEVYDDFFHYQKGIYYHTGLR
Dipeptidyl peptidase 1 (Canis lupus familiaris, UniProt O97578), sequence (O97578 367-435 limits assumed): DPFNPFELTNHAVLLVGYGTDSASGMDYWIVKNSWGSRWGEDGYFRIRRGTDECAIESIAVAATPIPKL
Cathepsin D, sequence (P07339 65-162 limits assumed): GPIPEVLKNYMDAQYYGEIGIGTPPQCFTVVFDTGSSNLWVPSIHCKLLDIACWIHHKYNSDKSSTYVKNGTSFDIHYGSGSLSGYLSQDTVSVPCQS
Cathepsin D, sequence (P07339 169-412 limits assumed): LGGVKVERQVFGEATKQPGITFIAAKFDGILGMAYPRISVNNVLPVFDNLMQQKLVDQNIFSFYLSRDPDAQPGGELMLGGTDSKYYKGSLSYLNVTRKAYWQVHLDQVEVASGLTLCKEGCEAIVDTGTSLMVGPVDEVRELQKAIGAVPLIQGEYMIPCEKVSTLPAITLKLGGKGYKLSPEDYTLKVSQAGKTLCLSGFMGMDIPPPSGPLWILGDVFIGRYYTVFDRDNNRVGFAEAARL

Question: For Cn1c(=O)oc2ccc(-c3ccc(C[C@@H](C#N)NC(=O)[C@@H]4CNCCCO4)cc3)cc21 [BRENSOCATIB], which Papp B→A at 1 h, 10 µM [1] is on record?
Answer: 58 ×10⁻⁶ cm/s

Question: And the CLH [2]?
Answer: < 1 µL/min/1e6 cells

Question: What about the Papp A→B at 2 h, 10 µM [3] of the same molecule?
Answer: 4 ×10⁻⁶ cm/s

Question: What about the Vd [4] of the same molecule?
Answer: 2.5 L/kg

Question: And the fraction unbound at 6 h, 10 µM [5]?
Answer: 0.13

Question: And the IC50 (Dipeptidyl peptidase 1 [6])?
Answer: 0.02 µM

Question: What about the half-life [7] of the same molecule?
Answer: 5 h

Question: What about the IC50 (Pro-cathepsin H) of the same molecule?
Answer: > 20 µM

Question: And the CLH [8]?
Answer: < 1 µL/min/1e6 cells

Question: And the inhibition (Rattus norvegicus [9])?
Answer: Dose-dependent effect

Question: What about the Papp A→B at 1 h, 10 µM [10] of the same molecule?
Answer: 9.2 ×10⁻⁶ cm/s

Question: And the fraction unbound at 6 h, 10 µM [11]?
Answer: 0.3

Question: And the microsomal CLint at 1 µM [12]?
Answer: < 3 µL/min/mg

Question: And the clearance [13]?
Answer: 7 mL/min/kg

Question: And the logD at 10 µM (physchem)?
Answer: 0.8

Question: What about the clearance [14] of the same molecule?
Answer: 1 mL/min/kg

Question: What about the inhibition (Rattus norvegicus [15]) of the same molecule?
Answer: Dose-dependent effect

Question: What about the IC50 (Cathepsin D) of the same molecule?
Answer: > 20 µM

Question: And the Vd [16]?
Answer: 1 L/kg

Question: What about the bioavailability [17] of the same molecule?
Answer: 75%

Question: And the half-life [18]?
Answer: 7 h

Question: What about the IC50 (Dipeptidyl peptidase 1 [19]) of the same molecule?
Answer: 0.0158 µM

Question: What about the IC50 (Cathepsin E) of the same molecule?
Answer: > 20 µM

Question: What about the pIC50 [20] of the same molecule?
Answer: 7.8

Question: What about the bioavailability [21] of the same molecule?
Answer: 92%

Question: And the microsomal CLint at 1 µM [22]?
Answer: < 14 µL/min/mg

Question: And the half-life [23]?
Answer: > 50 h

Question: And the IC50 (Cathepsin S)?
Answer: > 20 µM
